# Laboratory results reported in ChEMBL document CHEMBL2384977, “Synthesis and biological evaluation of novel styryl benzimidazole derivatives as probes for imaging of neurofibrillary tangles in Alzheimer's disease” (Bioorg Med Chem, 2013).
# Tests used:
# Blood [1] = assay: Biodistribution in ddY mouse blood at 13.2 to 20.6 kBq, iv measured at 2 mins by gamma counting analysis; format: ADME, organism-based; conditions: in vivo
# Summary of the method: (§1)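 Male ddY mice, 5 weeks old, received the 125I-labelled tracer (13.2–20.6 kBq) intravenously in the tail vein, in 100 µL saline containing ethanol. Animals were sacrificed at 2, 10, 30 and 60 min. Tissue radioactivity is expressed as %ID/g, mean (SD) of 5 animals.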
# Stomach [2] = assay: Biodistribution in ddY mouse stomach at 13.2 to 20.6 kBq, iv measured per organ at 60 mins by gamma counting analysis; format: ADME, organism-based; conditions: in vivo, 1 h
# Summary of the method: (§2)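 Male ddY mice, 5 weeks old, were injected in the tail vein with the 125I tracer (13.2–20.6 kBq) in 100 µL saline containing ethanol. Sacrifice at 2, 10, 30 and 60 min. Stomach radioactivity is expressed as %ID per whole organ, mean (SD) of 5 animals.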
# Blood [3] = assay: Biodistribution in ddY mouse blood at 13.2 to 20.6 kBq, iv measured at 30 mins by gamma counting analysis; format: ADME, organism-based; conditions: in vivo, 0.5 h; summary of the method: as §1
# [4] = 1-Octanol-PBS buffer partition coefficient, log P of the compound at 0.37 MBq after 2 mins by gamma counting analysis; format: physicochemical
# Kidney [5] = assay: Biodistribution in ddY mouse kidney at 13.2 to 20.6 kBq, iv measured at 60 mins by gamma counting analysis; format: ADME, organism-based; conditions: in vivo, 1 h; summary of the method: as §1
# Lung [6] = assay: Biodistribution in ddY mouse lung at 13.2 to 20.6 kBq, iv measured at 10 mins by gamma counting analysis; format: ADME, organism-based; conditions: in vivo; summary of the method: as §1
# Liver [7] = assay: Biodistribution in ddY mouse liver at 13.2 to 20.6 kBq, iv measured at 30 mins by gamma counting analysis; format: ADME, organism-based; conditions: in vivo, 0.5 h; summary of the method: as §1
# Liver [8] = assay: Biodistribution in ddY mouse liver at 13.2 to 20.6 kBq, iv measured at 10 mins by gamma counting analysis; format: ADME, organism-based; conditions: in vivo; summary of the method: as §1
# Stomach [9] = assay: Biodistribution in ddY mouse stomach at 13.2 to 20.6 kBq, iv measured per organ at 30 mins by gamma counting analysis; format: ADME, organism-based; conditions: in vivo, 0.5 h; summary of the method: as §2
# Spleen [10] = assay: Biodistribution in ddY mouse spleen at 13.2 to 20.6 kBq, iv measured at 2 mins by gamma counting analysis; format: ADME, organism-based; conditions: in vivo; summary of the method: as §1
# Pancreas [11] = assay: Biodistribution in ddY mouse pancreas at 13.2 to 20.6 kBq, iv measured at 60 mins by gamma counting analysis; format: ADME, organism-based; conditions: in vivo, 1 h; summary of the method: as §1
# Stomach [12] = assay: Biodistribution in ddY mouse stomach at 13.2 to 20.6 kBq, iv measured per organ at 10 mins by gamma counting analysis; format: ADME, organism-based; conditions: in vivo; summary of the method: as §2
# Pancreas [13] = assay: Biodistribution in ddY mouse pancreas at 13.2 to 20.6 kBq, iv measured at 30 mins by gamma counting analysis; format: ADME, organism-based; conditions: in vivo, 0.5 h; summary of the method: as §1
# Intestine [14] = assay: Biodistribution in ddY mouse intestine at 13.2 to 20.6 kBq, iv measured at 60 mins by gamma counting analysis; format: ADME, organism-based; conditions: in vivo, 1 h; summary of the method: as §1
# Kidney [15] = assay: Biodistribution in ddY mouse kidney at 13.2 to 20.6 kBq, iv measured at 30 mins by gamma counting analysis; format: ADME, organism-based; conditions: in vivo, 0.5 h; summary of the method: as §1
# Blood [16] = assay: Biodistribution in ddY mouse blood at 13.2 to 20.6 kBq, iv measured at 10 mins by gamma counting analysis; format: ADME, organism-based; conditions: in vivo; summary of the method: as §1
# Spleen [17] = assay: Biodistribution in ddY mouse spleen at 13.2 to 20.6 kBq, iv measured at 10 mins by gamma counting analysis; format: ADME, organism-based; conditions: in vivo; summary of the method: as §1
# Intestine [18] = assay: Biodistribution in ddY mouse intestine at 13.2 to 20.6 kBq, iv measured at 10 mins by gamma counting analysis; format: ADME, organism-based; conditions: in vivo; summary of the method: as §1
# Kidney [19] = assay: Biodistribution in ddY mouse kidney at 13.2 to 20.6 kBq, iv measured at 10 mins by gamma counting analysis; format: ADME, organism-based; conditions: in vivo; summary of the method: as §1
# Heart [20] = assay: Biodistribution in ddY mouse heart at 13.2 to 20.6 kBq, iv measured at 2 mins by gamma counting analysis; format: ADME, organism-based; conditions: in vivo; summary of the method: as §1
# Brain [21] = assay: Biodistribution in ddY mouse brain at 13.2 to 20.6 kBq, iv measured at 2 mins by gamma counting analysis; format: ADME, organism-based; conditions: in vivo; summary of the method: as §1
# Lung [22] = assay: Biodistribution in ddY mouse lung at 13.2 to 20.6 kBq, iv measured at 30 mins by gamma counting analysis; format: ADME, organism-based; conditions: in vivo, 0.5 h; summary of the method: as §1
# Spleen [23] = assay: Biodistribution in ddY mouse spleen at 13.2 to 20.6 kBq, iv measured at 60 mins by gamma counting analysis; format: ADME, organism-based; conditions: in vivo, 1 h; summary of the method: as §1
# Heart [24] = assay: Biodistribution in ddY mouse heart at 13.2 to 20.6 kBq, iv measured at 60 mins by gamma counting analysis; format: ADME, organism-based; conditions: in vivo, 1 h; summary of the method: as §1
# Lung [25] = assay: Biodistribution in ddY mouse lung at 13.2 to 20.6 kBq, iv measured at 2 mins by gamma counting analysis; format: ADME, organism-based; conditions: in vivo; summary of the method: as §1
# Brain [26] = assay: Biodistribution in ddY mouse brain at 13.2 to 20.6 kBq, iv measured at 30 mins by gamma counting analysis; format: ADME, organism-based; conditions: in vivo, 0.5 h; summary of the method: as §1
# Intestine [27] = assay: Biodistribution in ddY mouse intestine at 13.2 to 20.6 kBq, iv measured at 30 mins by gamma counting analysis; format: ADME, organism-based; conditions: in vivo, 0.5 h; summary of the method: as §1
# Blood [28] = assay: Biodistribution in ddY mouse blood at 13.2 to 20.6 kBq, iv measured at 60 mins by gamma counting analysis; format: ADME, organism-based; conditions: in vivo, 1 h; summary of the method: as §1
# Spleen [29] = assay: Biodistribution in ddY mouse spleen at 13.2 to 20.6 kBq, iv measured at 30 mins by gamma counting analysis; format: ADME, organism-based; conditions: in vivo, 0.5 h; summary of the method: as §1
# Pancreas [30] = assay: Biodistribution in ddY mouse pancreas at 13.2 to 20.6 kBq, iv measured at 2 mins by gamma counting analysis; format: ADME, organism-based; conditions: in vivo; summary of the method: as §1
# Heart [31] = assay: Biodistribution in ddY mouse heart at 13.2 to 20.6 kBq, iv measured at 30 mins by gamma counting analysis; format: ADME, organism-based; conditions: in vivo, 0.5 h; summary of the method: as §1
# Pancreas [32] = assay: Biodistribution in ddY mouse pancreas at 13.2 to 20.6 kBq, iv measured at 10 mins by gamma counting analysis; format: ADME, organism-based; conditions: in vivo; summary of the method: as §1
# Stomach [33] = assay: Biodistribution in ddY mouse stomach at 13.2 to 20.6 kBq, iv measured per organ at 2 mins by gamma counting analysis; format: ADME, organism-based; conditions: in vivo; summary of the method: as §2
# Brain [34] = assay: Ratio of drug level in ddY mouse brain at 13.2 to 20.6 kBq, iv measured at 2 mins to drug level in ddY mouse brain at 13.2 to 20.6 kBq, iv measured at 60 mins; format: ADME, organism-based; conditions: in vivo
# Summary of the method: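 Tail-vein injection of the 125I tracer (13.2–20.6 kBq, saline with ethanol) into male 5-week-old ddY mice. The ratio is brain uptake (%ID/g) at 2 min divided by brain uptake at 60 min, from groups of 5 animals.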
# Intestine [35] = assay: Biodistribution in ddY mouse intestine at 13.2 to 20.6 kBq, iv measured at 2 mins by gamma counting analysis; format: ADME, organism-based; conditions: in vivo; summary of the method: as §1
# Brain [36] = assay: Biodistribution in ddY mouse brain at 13.2 to 20.6 kBq, iv measured at 60 mins by gamma counting analysis; format: ADME, organism-based; conditions: in vivo, 1 h; summary of the method: as §1
# Liver [37] = assay: Biodistribution in ddY mouse liver at 13.2 to 20.6 kBq, iv measured at 2 mins by gamma counting analysis; format: ADME, organism-based; conditions: in vivo; summary of the method: as §1
# Lung [38] = assay: Biodistribution in ddY mouse lung at 13.2 to 20.6 kBq, iv measured at 60 mins by gamma counting analysis; format: ADME, organism-based; conditions: in vivo, 1 h; summary of the method: as §1
# Heart [39] = assay: Biodistribution in ddY mouse heart at 13.2 to 20.6 kBq, iv measured at 10 mins by gamma counting analysis; format: ADME, organism-based; conditions: in vivo; summary of the method: as §1
# Kidney [40] = assay: Biodistribution in ddY mouse kidney at 13.2 to 20.6 kBq, iv measured at 2 mins by gamma counting analysis; format: ADME, organism-based; conditions: in vivo; summary of the method: as §1
# Liver [41] = assay: Biodistribution in ddY mouse liver at 13.2 to 20.6 kBq, iv measured at 60 mins by gamma counting analysis; format: ADME, organism-based; conditions: in vivo, 1 h; summary of the method: as §1
# Brain [42] = assay: Biodistribution in ddY mouse brain at 13.2 to 20.6 kBq, iv measured at 10 mins by gamma counting analysis; format: ADME, organism-based; conditions: in vivo; summary of the method: as §1
structure (smiles),measurement,setting,value
Nc1ccc(/C=C/c2nc3ccc([125I])cc3[nH]2)cc1,Drug uptake,Blood [1],5.94 % ID/g
same,Drug uptake,Stomach [2],4.37 %ID
same,Drug uptake,Blood [3],1.57 % ID/g
same,logP at 2 min,[4],1.88
same,Drug uptake,Kidney [5],3.25 % ID/g
same,Drug uptake,Lung [6],3.55 % ID/g
same,Drug uptake,Liver [7],19.3 % ID/g
same,Drug uptake,Liver [8],29.9 % ID/g
same,Drug uptake,Stomach [9],3.6 %ID
same,Drug uptake,Spleen [10],5.5 % ID/g
same,Drug uptake,Pancreas [11],1.43 % ID/g
same,Drug uptake,Stomach [12],4.13 %ID
same,Drug uptake,Pancreas [13],0.69 % ID/g
same,Drug uptake,Intestine [14],27.4 % ID/g
same,Drug uptake,Kidney [15],2.54 % ID/g
same,Drug uptake,Blood [16],2.72 % ID/g
same,Drug uptake,Spleen [17],4.87 % ID/g
same,Drug uptake,Intestine [18],13.7 % ID/g
same,Drug uptake,Kidney [19],5.04 % ID/g
same,Drug uptake,Heart [20],8.31 % ID/g
same,Drug uptake,Brain [21],3.2 % ID/g
same,Drug uptake,Lung [22],1.62 % ID/g
same,Drug uptake,Spleen [23],2.46 % ID/g
same,Drug uptake,Heart [24],1.13 % ID/g
same,Drug uptake,Lung [25],9.09 % ID/g
same,Drug uptake,Brain [26],0.26 % ID/g
same,Drug uptake,Intestine [27],22.1 % ID/g
same,Drug uptake,Blood [28],1.24 % ID/g
same,Drug uptake,Spleen [29],2.71 % ID/g
same,Drug uptake,Pancreas [30],4.99 % ID/g
same,Drug uptake,Heart [31],1.48 % ID/g
same,Drug uptake,Pancreas [32],1.93 % ID/g
same,Drug uptake,Stomach [33],1.7 %ID
same,Ratio,Brain [34],26.7
same,Drug uptake,Intestine [35],4.09 % ID/g
same,Drug uptake,Brain [36],0.12 % ID/g
same,Drug uptake,Liver [37],29.4 % ID/g
same,Drug uptake,Lung [38],1.44 % ID/g
same,Drug uptake,Heart [39],2.84 % ID/g
same,Drug uptake,Kidney [40],10.6 % ID/g
same,Drug uptake,Liver [41],15.6 % ID/g
same,Drug uptake,Brain [42],1.4 % ID/g
